Measurements of several laboratories.
Compare with care: the assays were run in different laboratories.
Cell line: HepG2
Effect on: cell growth or viability

N=C(N)c1ccc(OCCCCCOc2ccc(C(=N)N)cc2)cc1
CC50 (MTS; 24 h): > 20 µM

COc1ccc2c(c1)c1c(n2CO)CN2CCc3cc(OC)c(OCC(F)(F)F)cc3C2C1 (stereo not drawn)
viability (5 µM; 24 h): 102%

CNc1cccc2cc(C(=O)Nc3ccc(C(=O)O)cc3)c(=O)[nH]c12
cell death (CCK-8; 10 µM; 48 h): 1.5%

CCc1ccc(C2=NC(=Cc3ccc(CCCCCCCCCC(C)O)[nH]3)C(OC)=C2)[nH]1 (stereo not drawn)
IC50: 1.76 µM

C/C=C(/C)C(=O)O[C@@H]1[C@H](OC(C)=O)c2c(ccc3ccc(=O)oc23)OC1(C)C
IC50 (WST-1): 50.9 µM

COC1=CC(c2cccn2C)=NC1=Cc1ccc(CCCCCCCCCC(C)O)[nH]1 (stereo not drawn)
IC50: > 100 µM

COc1ccc2c(c1)c1c(n2CO)CN2CCc3cc(OCc4ccccc4)c(OC)cc3C2C1 (stereo not drawn)
viability (10 µM; 24 h): 111%

Cc1[nH]c2ccc(F)cc2c(=O)c1-c1ccc(Oc2ccc(OC(F)(F)F)cc2)nc1
IC50 (resazurin): > 10 µM

COC(=O)[C@]1(O)C[C@@H](O)[C@@H](O)[C@H](OC(=O)/C=C/c2ccc(O)c(O)c2)C1
IC50 (WST-1): 30.9 µM

COc1ccc(CCN2CCC(Nc3nc4ccccc4n3Cc3ccc(F)cc3)CC2)cc1
viability (resazurin; 10 µM; 24 h): 68%

COc1ccc2c(c1)c1c(n2CO)CN2CCc3cc(OC)c(OCc4ccc(F)cc4)cc3C2C1 (stereo not drawn)
viability (5 µM; 24 h): 104%

COc1cc2[nH]c(C)c(-c3ccc(Oc4ccc(F)c(OC(F)(F)F)c4)cc3)c(=O)c2cc1Cl
IC50 (resazurin): > 10 µM

CC(C)(C)CC(C)(C)Nc1c(-c2cccc(C#N)c2)nc2ncccn12
viability (MTT; 25 µM; 48 h): 74.5%

OC(c1cc(C(F)(F)F)nc2c(C(F)(F)F)cccc12)C1CCCCN1 (stereo not drawn)
IC50: 11 µM

CC1(C)CC[C@]2(C)CC[C@]3(C)[C@H]4CC=C5[C@@H](CC[C@H](O)C5(C)C)[C@]4(C)CC[C@@]3(C)[C@@H]2C1
IC50 (WST-1): 50.9 µM

CCCCCCn1c(-c2cccc(Cl)c2)n[nH]c1=S
viability (resazurin; 50 µM; 24 h): 92%

Cc1[nH]c2ccccc2c(=O)c1-c1ccc(Oc2ccc(OC(F)(F)F)cc2)nc1
IC50 (resazurin): > 10 µM

CNc1cccc2cc(C(=O)NCCc3cccc(C(=O)O)c3)c(=O)[nH]c12
cell death (CCK-8; 50 µM; 48 h): 15%

COc1cc2[nH]c(C)c(-c3ccc(Oc4ccc(OC(F)(F)F)c(F)c4)cc3)c(=O)c2cc1Cl
IC50 (resazurin): > 10 µM

CC(C)(C)CC(C)(C)Nc1c(-c2cccnc2)nc2ncccn12
viability (MTT; 25 µM; 48 h): 92.5%

COC1=CC(c2ccc[nH]2)=NC1=Cc1ccc(CCCCCCCCCCCO)[nH]1
IC50: 11.4 µM

COc1cc2[nH]c(C)c(-c3ccc(Oc4cccc(OC(F)(F)F)c4)cc3)c(=O)c2cc1Cl
IC50 (resazurin): > 10 µM

CNc1cccc2cc(C(=O)NCc3ccc(C(=O)O)cc3)c(=O)[nH]c12
cell death (CCK-8; 10 µM; 48 h): 6.1%

COc1cc2c(cc1OCc1ccccc1F)C1Cc3c(n(CO)c4ccccc34)CN1CC2 (stereo not drawn)
viability (10 µM; 24 h): 109%
